Assay outcomes: PubChem, Sanford-Burnham Center for Chemical Genomics
In the library only some 3.1% were active in any assay of this set; here they are far more common.
UBC13 inh: human UBC13 polyubiquitination inhibition. P61088. inhibition, % at 20 µM. UBC13 polyubiquitin chain formation, TR-FRET. actives 0.47% (n = 330,000); in the data active = inhibition above about 45%, passing the limit was not always enough
Apaf-1 inh: blocks human Apaf-1 apoptosome activity; reconstituted apoptosome caspase-3 activity, DEVD-Rh110 fluorescence; inhibition, % at 20 µM; actives 0.71% (n = 330,000); AID 489030; active = inhibition of at least 40% at 20 µM;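 also: plate controls were DMSO wells for no effect and DEVD-CHO caspase inhibitor wells for full effect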
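Material: biochemical Apaf-1 apoptosome reconstitution. Medium: Hepes buffer, pH 7.5. Also added: cytochrome c activation, bis-DEVD rhodamine 110 substrate. Timing: 30 min compound preincubation, 50 min activation, room temperature. Measured by: rhodamine 110 fluorescence at Ex 480/Em 540 nm.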
SENP7 inh: SENP7 protease inhibition; recombinant SENP7, Z-RLRGG-aminoluciferin luminescence, 40 min; inhibition, % at 5 µM; actives 1.5% (n = 330,000);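 active = inhibition above about 50% at the single test dose, limit read from the data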;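 also: plate controls were DMSO with enzyme for no effect and no enzyme buffer wells for full effect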
Target sequence (Q9BQF6 706-1050 limits assumed): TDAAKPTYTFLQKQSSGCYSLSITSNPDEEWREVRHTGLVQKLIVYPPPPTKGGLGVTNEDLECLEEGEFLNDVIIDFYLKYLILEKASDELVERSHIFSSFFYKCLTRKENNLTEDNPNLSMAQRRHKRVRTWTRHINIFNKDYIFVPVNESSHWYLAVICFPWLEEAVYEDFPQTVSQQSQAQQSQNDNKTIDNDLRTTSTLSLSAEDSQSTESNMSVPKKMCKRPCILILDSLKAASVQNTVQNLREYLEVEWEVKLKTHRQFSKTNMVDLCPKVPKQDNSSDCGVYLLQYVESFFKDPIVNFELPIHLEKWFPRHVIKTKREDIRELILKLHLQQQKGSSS
SENP6 block: inhibitors of human SENP6 protease; Recombinant SENP6 catalytic domain, aminoluciferin luminescence; Q9GZR1; AID 2599; actives 1.8% (n = 330,000); inhibition, % at 10 µM;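 active = inhibition above about 50% at the single tested dose, limit read from the data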;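 also: plate controls were DMSO wells with enzyme for no effect and DMSO wells lacking enzyme for full effect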
SENP8 block-1: SENP8 (human) protease inhibition | recombinant SENP8, Nedd8 substrate fluorescence | actives 0.64% (n = 360,000) | Q96LD8 | inhibition, % at 20 µM; in the data active = inhibition mostly above about 40%, no sharp cut-off; inactive = mostly below about 27%
SENP8 block-2: SENP8 protease inhibition. AID 2540. purified SENP8, Z-RLRGG-aminoluciferin cleavage, luminescence. Q96LD8. actives 1.2% (n = 330,000). inhibition, % at 10 µM; in the data active = inhibition above about 50%
* marks the source's active call; other numbers are inactive results; . = not tested or not shown.

SMILES	UBC13 inh	Apaf-1 inh	SENP7 inh	SENP6 block	SENP8 block-1	SENP8 block-2
O=C(/C=C/c1c(F)cccc1Cl)Nc1nc2ccccc2[nH]1	17	0	69*	-27	6	-28
Cc1ccc(S(=O)(=O)N2C[C@H]3C(=O)C[C@@H](c4ccccc4)N(S(C)(=O)=O)[C@H]3C[C@H]2c2ccccc2)cc1	.	.	.	.	4	.
Nc1ccc(N2CCN(C(=O)c3cccs3)CC2)cc1	-14	9	-4	-3	50*	-8
NC(=S)n1[nH]c(-c2ccc([N+](=O)[O-])cc2)c(N=Nc2ccc(O)cc2)c1=O	-52	0	7	-7	34	19
Cc1nc(NC(=O)c2ccccc2)sc1-c1csc(Nc2ccc(Cl)cc2)n1	-46	-16	25	51*	.	42
O=C(N/N=C/c1ccc(Br)cc1)c1ccc(Br)o1	2	2	77*	86*	19	65*
CN(C)Cc1csc(Nc2ccc(C(=O)c3ccccc3)cc2)n1	.	.	.	.	-294	.
C=CCn1c(=N)c(C(=O)NCCCOC)cc2c(=O)n3cccc(C)c3nc21	6	-5	-3	-19	-412	-1
O=C(Nc1ccc([N+](=O)[O-])cc1)C(=O)Nc1cccc(C(=O)O)c1	5	-4	99*	99*	5	97*
O=C(NC1CCN(C(=S)NCc2ccco2)CC1)c1cccc(F)c1	8	1	6	-22	7	-1
COc1ccc(N2CCN(CCNC(=O)CCCn3c(=O)[nH]c4cc(Cl)ccc4c3=O)CC2)cc1	-9	4	-8	-12	53*	-6
CC(=O)N1CCOc2ccc(S(=O)(=O)NCc3ccc(C)cc3)cc21	1	-1	3	16	1	-1
C#Cc1cccc(N2C(=O)C3C4C=CC(C3C2=O)C2C(=O)N(c3cccc(C#C)c3)C(=O)C42)c1 (stereo not drawn)	.	.	.	.	2	.
O=[N+]([O-])c1ccccc1-c1ccc(C(=S)N2CCCCC2)o1	-38	28	11	52*	4	38
CCC(N=c1cc(-c2ccc(OC)cc2)oc2ccc(C)cc12)C(=O)O (stereo not drawn)	12	-1	14	52*	-414	17
NC(=O)[C@@H]1CCCCNc2c(F)cc([N+](=O)[O-])cc2C(=O)N[C@@H](CCCN=C(N)N)C(=O)NCC(=O)N1	24	-2	3	-15	13	-10
CC(=O)N1C(=O)/C(=C2\SC(=S)N(c3c(C)n(C)n(-c4ccccc4)c3=O)C2=O)c2ccccc21	.	.	.	.	81*	.
O=C1NC(=O)C2(N1)C(=O)c1cccc3cccc2c13 (stereo not drawn)	.	.	.	.	0	.
COCCN1C(=S)N[C@@H](c2cccc(F)c2)C(C(=O)OC)=C1C	86*	57*	10	-17	.	-17
N#C/C(=N\Nc1ccc(Cl)cc1)C(N)=S	-4	17	-32	33	46*	16
CCn1c(=O)c2cc(C(=O)NCCCOC)sc2c2ccccc21	22	6	-10	-39	-336	-12
COC1=CC(=NCl)C=CC1=NCl	.	.	.	.	76*	.
COCCCNC(=O)c1cc(S(=O)(=O)N2CCC3(CC2)OCCO3)ccc1F	.	.	.	.	-4	.
COC(=O)[C@@]12C[C@@H](CC(=O)N3CCC(c4ccccc4)CC3)C(=O)N(Cc3ccco3)C1=CCC(C)(C)C2	.	.	.	.	27	.
O=C1NCN(c2ccccc2)C12CCN(CCCC(c1ccc(F)cc1)c1ccc(F)cc1)CC2	40	55*	8	-2	12	-3
SMILES	UBC13 inh	Apaf-1 inh	SENP7 inh	SENP6 block	SENP8 block-1	SENP8 block-2
Oc1cc(O)cc(-c2cc3ccc(O)cc3o2)c1	16	-20	25	48	-255	53*
Cc1cccc(NC(=S)N=Nc2c(O)n(CN3CCOCC3)c3ccccc23)c1C	30	12	-6	-13	18	6
O/N=C1\CC/C(=N\O)c2nn(-c3ccccc3Cl)nc21	8	-7	4	-9	9	3
COc1ccc(-c2ccc(C(=O)NCc3ccc(N(C)C)cc3)c3occc23)c(C)c1	.	.	.	.	1	.
O=C(Nc1ncccc1Cl)c1ccc2c(c1)OCCO2	-9	6	27	-27	21	22
Cc1cc2nc(-c3ccc(SCC(=O)NC(C)C)nc3)[nH]c2cc1C	-10	5	11	8	.	1
COC1=C(N)C(=O)c2nc(C)ccc2C1=O	.	.	.	.	99*	.
